The values below come from ChEMBL document CHEMBL2375278, “Small-molecule inhibitors of cathepsin L incorporating functionalized ring-fused molecular frameworks” (Bioorg Med Chem Lett, 2013).

One assay is filed under the species Homo sapiens. As to the kind of experiment: Selectivity ratio of IC50 for human liver Cathepsin B to IC50 for human liver Cathepsin L.
The target of another assay is Cathepsin B (Homo sapiens, UniProt P07858). As to the kind of experiment: Inhibition of human liver Cathepsin B using Z-Arg-Arg-aminomethylcoumarin as substrate incubated for 5 mins prior to substrate addition measured for 5 mins by fluorometric analysis. In outline:
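Assay run with 2% DMSO in the well and a five-minute pre-incubation before substrate. Substrate was used at 60 µM. Activity is reported as IC₅₀ (nM).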

Another assay deals with Procathepsin L (Homo sapiens, UniProt P07711). Put plainly: Inhibition of human liver Cathepsin L using Z-Phe-Arg-aminomethylcoumarin as substrate incubated for 5 mins prior to substrate addition measured for 5 mins by fluorometric analysis. In outline:
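Assay run with 2% DMSO in the well and a five-minute pre-incubation before substrate. Substrate was used at 50 µM. Activity is reported as IC₅₀ (nM).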

Sequence of Procathepsin L (P07711 whole entry): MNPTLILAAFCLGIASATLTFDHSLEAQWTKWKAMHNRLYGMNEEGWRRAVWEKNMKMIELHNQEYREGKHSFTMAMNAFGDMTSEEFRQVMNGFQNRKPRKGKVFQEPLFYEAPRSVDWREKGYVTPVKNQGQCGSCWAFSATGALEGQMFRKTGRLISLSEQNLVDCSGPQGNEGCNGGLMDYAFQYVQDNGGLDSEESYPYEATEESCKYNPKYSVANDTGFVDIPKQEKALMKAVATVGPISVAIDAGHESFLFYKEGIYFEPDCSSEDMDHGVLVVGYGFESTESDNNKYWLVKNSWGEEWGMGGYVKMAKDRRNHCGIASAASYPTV

For the compound `NC(=S)N/N=C1\CCN([N+](=O)[O-])c2ccc([N+](=O)[O-])cc21`, the Ratio IC50 in the assay listed under Homo sapiens is more than 20. Besides, the IC50 was more than 10 µM against Cathepsin B and 0.228 µM against Procathepsin L.

Consider `NC(=S)N/N=C1\CCc2ccccc2C1`, for which the half-maximal inhibitory concentration (IC50) on Cathepsin B and on Procathepsin L was more than 10 µM in each case.

In the case of `NC(=S)NN=C1c2cc([N+](=O)[O-])ccc2-c2ccc([N+](=O)[O-])cc21`, the IC50 on Cathepsin B and at Procathepsin L was more than 10 µM throughout.

`NC(=S)N/N=C1\CC[S+]([O-])c2ccc([N+](=O)[O-])cc21` (configuration not stated): the Ratio IC50 in the assay filed under Homo sapiens is more than 5.7. The IC50 against Cathepsin B was more than 10 µM; on Procathepsin L, 1.74 µM.

Regarding `CC(=O)N1CC/C(=N\NC(N)=S)c2ccccc21`, the half-inhibitory concentration (IC50) at Cathepsin B and against Procathepsin L was more than 10 µM throughout.

On to `CS(=O)(=O)c1ccc2c(c1)/C(=N/NC(N)=S)CCS2(=O)=O`, for which the IC50 against Cathepsin B and against Procathepsin L was more than 10 µM throughout.

Regarding `NC(=S)N/N=C1\CCCc2c(O)cccc21`, the IC50 on Cathepsin B and against Procathepsin L was more than 10 µM in each case.

On to `N=C(N)N/N=C1\CCSc2ccc([N+](=O)[O-])cc21`, for which the IC50 on Cathepsin B and at Procathepsin L was more than 10 µM throughout.

In the case of `NC(=S)N/N=C1\CCNc2ccc([N+](=O)[O-])cc21`, in the assay listed under Homo sapiens, the Ratio IC50 is more than 20. Moreover, the IC50 against Cathepsin B was more than 10 µM; against Procathepsin L, 0.449 µM.

As for `COc1ccc2c(c1)CCC/C2=N\NC(N)=S`, the IC50 on Cathepsin B and against Procathepsin L was more than 10 µM each time.

`COc1ccc2c(c1)/C(=N/NC(N)=S)CCC2`: the IC50 against Cathepsin B and at Procathepsin L was more than 10 µM each time.

For the compound `NC(=S)N/N=C1\CCCS(=O)(=O)c2cc(F)c(F)cc21`, the IC50 on Cathepsin B and at Procathepsin L was more than 10 µM each time.

Regarding `NC(=S)N/N=C1\CCNc2ccccc21`, the IC50 against Cathepsin B and on Procathepsin L was more than 10 µM throughout.

On to `NC(=S)N/N=C1\CC(Nc2ccccc2)c2ccc(Br)cc21` (configuration not stated), for which the IC50 against Cathepsin B and against Procathepsin L was more than 10 µM in each case.

With `NC(=S)N/N=C1\CCNc2c1cc([N+](=O)[O-])cc2[N+](=O)[O-]`, the Ratio IC50 in the assay filed under Homo sapiens was more than 20. Besides, the IC50 is more than 10 µM at Cathepsin B and 0.338 µM against Procathepsin L.

For `NC(=S)N/N=C1\CCN([N+](=O)[O-])c2ccccc21`, the concentration for half-maximal inhibition (IC50) on Cathepsin B and at Procathepsin L was more than 10 µM in each case.

`NC(=S)N/N=C1\CCCSc2ccc([N+](=O)[O-])cc21`: the Ratio IC50 in the assay filed under Homo sapiens is more than 15.2. Moreover, the concentration for half-maximal inhibition (IC50) against Cathepsin B is more than 10 µM; at Procathepsin L it was 0.658 µM.

Regarding `CN1CC/C(=N\NC(N)=S)c2cc(Br)ccc21`, the IC50 at Cathepsin B and at Procathepsin L was more than 10 µM each time.

On to `NC(=S)N/N=C1\CCc2ccc(Br)cc21`, for which the half-inhibitory concentration (IC50) against Cathepsin B and at Procathepsin L was more than 10 µM each time.

In the case of `NC(=S)N/N=C1\CCS(=O)(=O)c2ccc(N)cc21`, the IC50 at Cathepsin B and at Procathepsin L was more than 10 µM each time.

Consider `COc1cccc2c1CCC/C2=N\NC(N)=S`, for which the IC50 on Cathepsin B and at Procathepsin L was more than 10 µM in each case.

With `NC(=S)N/N=C1\CCCSc2cc(F)c(F)cc21`, the figures for the IC50 at Cathepsin B and against Procathepsin L were more than 10 µM and not below 10 µM, respectively.

On to `NC(=S)N/N=C1\CCCc2cc(N)ccc21`, for which the half-maximal inhibitory concentration (IC50) at Cathepsin B and against Procathepsin L was more than 10 µM each time.

For the compound `NC(=S)N/N=C1\CCNc2ccc(Br)cc21`, the Ratio IC50 in the assay filed under Homo sapiens is more than 20. Moreover, the figures for the IC50 against Cathepsin B and at Procathepsin L were more than 10 µM and 0.164 µM, respectively.

`NC(=S)N/N=C1\CCNc2c(Cc3ccccc3)cccc21`: the IC50 against Cathepsin B and on Procathepsin L was more than 10 µM in each case.

Regarding `NC(=S)N/N=C1\CCCS(=O)(=O)c2ccc([N+](=O)[O-])cc21`, the IC50 on Cathepsin B and against Procathepsin L was more than 10 µM in each case.

With `NC(=S)N/N=C1\CCCCc2ccccc21`, the IC50 at Cathepsin B and against Procathepsin L was more than 10 µM each time.

On to `N=C(N)N/N=C1\CCS(=O)(=O)c2ccc([N+](=O)[O-])cc21`, for which the IC50 against Cathepsin B and against Procathepsin L was more than 10 µM each time.

Consider `NC(=S)N/N=C1\CC(c2ccccc2)Oc2ccccc21` (configuration not stated), for which the IC50 at Cathepsin B and on Procathepsin L was more than 10 µM each time.

Take `NC(=S)N/N=C1\CCOc2ccc(Cl)cc21`: the Ratio IC50 in the assay filed under Homo sapiens is more than 20. In addition, the IC50 against Cathepsin B was more than 10 µM; at Procathepsin L, 0.369 µM.

A word on the IC50: it is the concentration needed to halve the response being measured. A higher IC50 goes with weaker potency in that assay.
